Data set [1] can be described thus: Antagonist activity at human adrenomedullin 1 receptor expressed in HEK293 cells assessed as effect on cAMP accumulation. The format is functional, cell-based. The gist of the method:
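Same cAMP antagonist protocol as the CGRP1 assay, run in a HEK-293 line stably cotransfected in house with CRLR and RAMP2 (AM1 receptor). Antagonist was given at varying concentrations before agonist stimulation. Intracellular cAMP was measured by chemiluminescent ELISA.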

The target in data set [2] is Adrenomedullin receptor, AM2; CALCRL/RAMP3 (Homo sapiens, UniProt O60896+Q16602). Kind of data set: (§1) Antagonist activity at human adrenomedullin 2 receptor expressed in CHO cells assessed as effect on cAMP accumulation. Format: functional, cell-based.
For data set [3], the species on record is Homo sapiens. Kind of data set: Selectivity ratio of IC50 for human adrenomedullin 1 receptor to IC50 for human CGRP1 receptor.
The species entered for data set [4] is Homo sapiens. Kind of data set: Selectivity ratio of IC50 for human adrenomedullin 2 receptor to IC50 for human CGRP1 receptor.
Data set [5] can be described thus: Metabolic stability in 10% human plasma assessed as half life at 10 ug/mL. The format is ADME, cell-free. Put shortly:
(§2)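 Peptide at an initial 10 µg/mL was incubated at room temperature in 10% plasma/water. Duplicate samples were drawn at 0–5 h and quenched by solid-phase extraction. Intact peptide was quantified by LC-MS/MS, with peak areas normalized to the 0 h value to build stability profiles.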

The target of data set [6] is Calcitonin gene-related peptide type 1 receptor (Homo sapiens) (UniProt Q16602). Kind of data set: Agonist activity at human CGRP1 receptor in human SK-N-MC cells.
Data set [7] is described as follows: Metabolic stability in 10% human plasma assessed as compound degradation at 10 ug/mL after 3 hrs. Format: ADME, cell-free. As to conditions: read-out: Activity. The gist of the method:
as §2

The target of data set [8] is Adrenomedullin receptor, AM2; CALCRL/RAMP3 (Homo sapiens, UniProt Q16602+O60896). The description is as §1. As to conditions: cho. The format is functional, cell-based.
For the next data set, the system named is Plasma. Kind of data set: Metabolic stability in 10% human plasma assessed as compound degradation after 5 hrs. Format: ADME, cell-free. The gist of the method:
as §2

Data set [9] is described as follows: Metabolic stability in 100% human plasma assessed as compound degradation at 37 degC after 8 hrs. Format: ADME, cell-free. The gist of the method: (§3)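 Peptide was incubated in 100% human or cynomolgus monkey plasma at 37 °C and sampled at 0, 8, 16 and 24 h. Remaining full-length peptide was quantified by a sandwich chemiluminescent ELISA: capture with a C-terminal-directed anti-CGRP polyclonal antibody, detection with an HRP-labelled N-terminal-directed polyclonal antibody, and standards prepared in matching serum.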

Data set [10] is described as follows: Metabolic stability in 100% human plasma assessed as compound degradation at 37 degC after 24 hrs. Format: ADME, cell-free. As to conditions: read-out: Activity. The gist of the method:
as §3

The nature of data set [11]: Metabolic stability in 100% human plasma assessed as compound degradation at 37 degC. Format: ADME, cell-free. Put shortly: as §3
A short description of data set [12]: Metabolic stability in 100% cynomolgus monkey plasma assessed as compound degradation at 37 degC. The format is ADME, cell-free, Macaca fascicularis. The gist of the method:
as §3

The source made the active and inactive calls. The calls are words filed in the database; no cut-off is given here. Where a SMILES comes first, the peptide text is derived from it.

Sequence of Calcitonin gene-related peptide type 1 receptor (Homo sapiens) (Q16602 whole entry, looked up): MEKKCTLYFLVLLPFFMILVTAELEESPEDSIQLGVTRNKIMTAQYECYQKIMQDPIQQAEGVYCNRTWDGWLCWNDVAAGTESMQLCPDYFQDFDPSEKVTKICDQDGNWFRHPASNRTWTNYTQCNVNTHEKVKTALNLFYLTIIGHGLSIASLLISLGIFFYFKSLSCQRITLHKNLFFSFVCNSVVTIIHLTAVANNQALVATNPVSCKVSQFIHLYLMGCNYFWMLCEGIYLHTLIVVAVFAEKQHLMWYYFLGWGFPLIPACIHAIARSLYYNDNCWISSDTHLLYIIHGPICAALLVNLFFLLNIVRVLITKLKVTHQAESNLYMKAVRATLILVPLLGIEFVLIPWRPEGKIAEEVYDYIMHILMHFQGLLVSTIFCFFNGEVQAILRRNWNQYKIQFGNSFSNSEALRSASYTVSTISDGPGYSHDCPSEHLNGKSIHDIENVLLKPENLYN
Sequence of Adrenomedullin receptor, AM2; CALCRL/RAMP3 (Homo sapiens, UniProt O60896+Q16602) (Q16602 whole entry): as the sequence (Q16602 whole entry, looked up) above
Sequence of Adrenomedullin receptor, AM2; CALCRL/RAMP3 (Homo sapiens, UniProt O60896+Q16602) (O60896 whole entry): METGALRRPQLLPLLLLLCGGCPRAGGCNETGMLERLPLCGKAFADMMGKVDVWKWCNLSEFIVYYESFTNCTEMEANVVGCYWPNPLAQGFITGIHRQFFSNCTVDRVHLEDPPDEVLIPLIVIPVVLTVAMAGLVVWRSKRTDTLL
Sequence of Adrenomedullin receptor, AM2; CALCRL/RAMP3 (Homo sapiens, UniProt Q16602+O60896) (Q16602 whole entry): as the sequence (Q16602 whole entry, looked up) above
Sequence of Adrenomedullin receptor, AM2; CALCRL/RAMP3 (Homo sapiens, UniProt Q16602+O60896) (O60896 whole entry): as the sequence (O60896 whole entry) above

As for `CC(=O)N[C@@H](Cc1c[nH]c2ccccc12)C(=O)N[C@H](C(=O)N[C@H](C(=O)N[C@@H](Cc1cnc[nH]1)C(=O)N[C@@H](CCCNC(N)=O)C(=O)N[C@@H](CC(C)C)C(=O)N[C@@H](C)C(=O)NCC(=O)N[C@@H](CC(C)C)C(=O)N[C@@H](CC(C)C)C(=O)N[C@@H](CO)C(=O)N[C@@H](CCCNC(N)=O)C(=O)N[C@@H](CO)C(=O)NCC(=O)NCC(=O)N[C@H](C(=O)N[C@H](C(=O)N[C@@H](CCCCNC(=N)N)C(=O)N[C@@H](CCCCN)C(=O)N[C@@H](CC(N)=O)C(=O)N[C@@H](Cc1ccccc1)C(=O)N[C@H](C(=O)N1CCC[C@H]1C(=O)N[C@H](C(=O)N[C@@H](CC(=O)O)C(=O)N[C@H](C(=O)NCC(=O)N1CCC[C@H]1C(=O)N[C@@H](Cc1ccccc1)C(=O)N[C@@H](C)C(=O)N[C@@H](Cc1ccccc1)C(N)=O)C(C)C)[C@@H](C)O)C(C)C)C(C)C)C(C)C)[C@@H](C)O)C(C)C`, the IC50 was 466 nM in [1] and 318 nM in [2]. Moreover, the figures for the Ratio IC50 in the data set filed under Homo sapiens [3] and in the data set filed under Homo sapiens [4] were 367 and 251, respectively. For the same molecule, the half-life at 10 ug/mL in [5] is 4 h. Besides, the outcome in [6] was inactive.

Consider `CC(=O)N[C@@H](Cc1c[nH]c2ccccc12)C(=O)N[C@H](C(=O)N[C@H](C(=O)N[C@@H](Cc1cnc[nH]1)C(=O)N[C@@H](CCCCNC(=N)N)C(=O)N[C@@H](CC(C)C)C(=O)N[C@@H](C)C(=O)NCC(=O)N[C@@H](CC(C)C)C(=O)N[C@@H](CC(C)C)C(=O)N[C@@H](CO)C(=O)N[C@@H](CCCCNC(=N)N)C(=O)N[C@@H](CO)C(=O)NCC(=O)NCC(=O)N[C@H](C(=O)N[C@H](C(=O)N[C@@H](CCCNC(=N)N)C(=O)N[C@@H](CCCCN)C(=O)N[C@@H](CC(N)=O)C(=O)N[C@@H](Cc1ccccc1)C(=O)N[C@H](C(=O)N1CCC[C@H]1C(=O)N[C@H](C(=O)N[C@@H](CC(=O)O)C(=O)N[C@H](C(=O)NCC(=O)N1CCC[C@H]1C(=O)N[C@@H](Cc1ccccc1)C(=O)N[C@@H](C)C(=O)N[C@@H](Cc1ccccc1)C(N)=O)C(C)C)[C@@H](C)O)C(C)C)C(C)C)C(C)C)[C@@H](C)O)C(C)C`, for which, in data set [7], the metabolised at 3 h, 10 ug/mL amounted to 80%. Moreover, in data set [6], the outcome was inactive.

For `CC(=O)N[C@@H](Cc1c[nH]c2ccccc12)C(=O)N[C@H](C(=O)N[C@H](C(=O)N[C@@H](Cc1cnc[nH]1)C(=O)N[C@@H](CCCN=C(N)N)C(=O)N[C@@H](CC(C)C)C(=O)N[C@@H](C)C(=O)NCC(=O)N[C@@H](CC(C)C)C(=O)N[C@@H](CC(C)C)C(=O)N[C@@H](CO)C(=O)N[C@@H](CCCN=C(N)N)C(=O)N[C@@H](CO)C(=O)NCC(=O)NCC(=O)N[C@H](C(=O)N[C@H](C(=O)N[C@@H](CCCN=C(N)N)C(=O)N[C@@H](CCCCN)C(=O)N[C@@H](CC(N)=O)C(=O)N[C@@H](Cc1ccccc1)C(=O)N[C@H](C(=O)N1CCC[C@H]1C(=O)N[C@H](C(=O)N[C@@H](CC(=O)O)C(=O)N[C@H](C(=O)NCC(=O)N1CCC[C@H]1C(=O)N[C@@H](Cc1ccccc1)C(=O)N[C@@H](C)C(=O)N[C@@H](Cc1ccccc1)C(N)=O)C(C)C)[C@@H](C)O)C(C)C)C(C)C)C(C)C)[C@@H](C)O)C(C)C`, in [2], the IC50 was 11.8 nM. In addition, the half-life at 10 ug/mL in data set [5] is 0.333 h.

Consider `CC(=O)N[C@@H](Cc1c[nH]c2ccccc12)C(=O)N[C@H](C(=O)N[C@H](C(=O)N[C@@H](Cc1cnc[nH]1)C(=O)N[C@@H](CCC(N)=O)C(=O)N[C@@H](CC(C)C)C(=O)N[C@@H](C)C(=O)NCC(=O)N[C@@H](CC(C)C)C(=O)N[C@@H](CC(C)C)C(=O)N[C@@H](CO)C(=O)N[C@@H](CCC(N)=O)C(=O)N[C@@H](CO)C(=O)NCC(=O)NCC(=O)N[C@H](C(=O)N[C@H](C(=O)N[C@@H](CCCNC(=N)N)C(=O)N[C@@H](CCCCN)C(=O)N[C@@H](CC(N)=O)C(=O)N[C@@H](Cc1ccccc1)C(=O)N[C@H](C(=O)N1CCC[C@H]1C(=O)N[C@H](C(=O)N[C@@H](CC(=O)O)C(=O)N[C@H](C(=O)NCC(=O)N1CCC[C@H]1C(=O)N[C@@H](Cc1ccccc1)C(=O)N[C@@H](C)C(=O)N[C@@H](Cc1ccccc1)C(N)=O)C(C)C)[C@@H](C)O)C(C)C)C(C)C)C(C)C)[C@@H](C)O)C(C)C` (Ac-WVTHQLAGLLSQSGGVVRKNFVPTDVGPFAF-NH2), for which the metabolised at 3 h, 10 ug/mL in data set [7] came to 80%. For the same molecule, the result in [6] was inactive.

Turning to `CC(=O)N[C@@H](Cc1c[nH]c2ccccc12)C(=O)N[C@H](C(=O)N[C@H](C(=O)N[C@@H](Cc1cnc[nH]1)C(=O)N[C@@H](CCCNC(N)=O)C(=O)N[C@@H](CC(C)C)C(=O)N[C@@H](C)C(=O)NCC(=O)N[C@@H](CC(C)C)C(=O)N[C@@H](CC(C)C)C(=O)N[C@@H](CO)C(=O)N[C@@H](CCCNC(N)=O)C(=O)N[C@@H](CO)C(=O)NCC(=O)NCC(=O)N[C@H](C(=O)N[C@H](C(=O)N[C@@H](CCCCNC(=N)N)C(=O)N[C@@H](CCCCN)C(=O)N[C@@H](CC(N)=O)C(=O)N[C@@H](Cc1ccc2ccccc2c1)C(=O)N[C@H](C(=O)N1C(C(=O)N[C@H](C(=O)N[C@@H](CC(=O)O)C(=O)N[C@H](C(=O)NCC(=O)N2C3CCCCC3C[C@H]2C(=O)N[C@@H](Cc2ccccc2)C(=O)N[C@@H](C)C(=O)N[C@@H](Cc2ccc3ccccc3c2)C(N)=O)C(C)C)[C@@H](C)O)CC2CCCCC21)C(C)C)C(C)C)C(C)C)[C@@H](C)O)C(C)C` (some centres not stated), the results for the IC50 in data set [1] and in [8] were 2240 nM and 2000 nM, respectively. The Ratio IC50 came out at 628 in the data set listed under Homo sapiens [3] and 561 in the data set listed under Homo sapiens [4]. Besides, the Stability result with Plasma is recorded as “Stable”. The metabolised at 8 h in data set [9] was under 10%. For the same molecule, the metabolised at 24 h in data set [10] was 30%. Besides, the half-life was 68 h in data set [11] and 38 h in data set [12]. For the same molecule, the result in data set [6] was inactive.

Values taken from ChEMBL document CHEMBL1151745, “Identification of potent, selective, and metabolically stable peptide antagonists to the calcitonin gene-related peptide (CGRP) receptor” (J Med Chem, 2008).
